The source of these data is ChEMBL document CHEMBL5325487, “Suramin analogues protect cartilage against osteoarthritic breakdown by increasing levels of tissue inhibitor of metalloproteinases 3 (TIMP-3) in the tissue” (Bioorg Med Chem, 2023).

For orientation: EC50 means the midpoint of the concentration-response curve. The term Kd denotes the free concentration of one partner at which half of the binding sites on the other are occupied at equilibrium, for simple one-to-one binding.

The test system of series [1] is SW1353. In words: Induction of TIMP3 protein level in human HTB-94 cells at 100 ug/ml incubated for 36 hrs by Western blotting analysis. The conditions noted are these: dose 100.0 µg/ml. The series is classed as functional, cell-based. The procedure, abridged: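 HTB94 cells (5×10^5/well) washed in serum-free DMEM and treated 36 h with 100 μg/mL in serum-free DMEM. Conditioned medium was TCA-precipitated and run on non-reducing 15% SDS-PAGE, then transferred to PVDF. TIMP-3 was detected with rabbit anti-TIMP-3 and an IRDye 800CW secondary by infrared imaging. Values are expressed as % of 100 μg/mL suramin-treated samples on the same blot. n = 3, mean ± SD.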

The nature of series [2]: Cytotoxicity against porcine Chondrocyte assessed cell number at 100 ug/ml incubated for 3 days by MTS assay. The series is classed as toxicity, cell-based, Sus scrofa. The conditions noted are these: pig, 72 h, dose 100 µg/ml, time 3 day. In outline: (§1)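 Primary porcine chondrocytes, released by pronase E then type II collagenase digestion of cartilage and plated at 10^4/well, were washed in serum-free DMEM. They were exposed to 100 μg/mL analogue, with or without IL-1β (10 ng/mL), for 3 days. Cell number was read by MTS against a twice freeze/thawed control. n = 3 biological replicates, mean ± SD.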
In general terms: Formazan colour is commonly taken as a measure of viable cells.

The subject of series [3] is SW1353. In words: Effect on ADAMTS4 mRNA level in human HTB-94 cells at 50 to 200 ug/ml incubated for 36 hrs by RT-qPCR analysis. Type of series: functional, cell-based. The conditions noted are these: dose 50-200 µg/ml. In outline: (§2)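 HTB94 cells (5×10^5/well) plated overnight, washed three times, then treated with analogue (50–200 μg/mL) in serum-free DMEM for 36 h. RNA was isolated and transcripts quantified by RT-qPCR (ΔΔCt), normalised to RN18S1 and to untreated cells. n = 3, mean ± SD.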
Background: In qPCR the cycle at which signal appears reflects the starting amount.

Series [4] is described as follows: Induction of TIMP3 protein level in human HTB-94 cells at 100 ug/ml incubated for 36 hrs by slot blotting analysis relative to suramin. Type of series: functional, SW1353. The conditions noted are these: dose 100 µg/ml. In outline:
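Serum-free 36 h treatment (100 μg/mL) of HTB94 cells (5×10^5/well). TCA-concentrated conditioned medium was slot-blotted onto nitrocellulose and probed with rabbit anti-TIMP-3 and an IRDye 800CW secondary, then imaged by infrared fluorescence. Pixel volume is expressed relative to 100 μg/mL suramin samples on the same blot (100%). n = 3, mean ± SD.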

Series [5] concerns SW1353. In words: Effect on MMP13 mRNA level in human HTB-94 cells at 50 to 200 ug/ml incubated for 36 hrs by RT-qPCR analysis. The series is classed as functional, cell-based. The conditions noted are these: dose 50-200 µg/ml. In outline: as §2
Series [6] is described as follows: Induction of TIMP3 protein level in human HTB-94 cells incubated for 36 hrs by slot blotting analysis relative to 100 ug/ml suramin. Type of series: functional, cell-based. The conditions noted are these: SW1353, 36 h. In outline:
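Dose-response over 0–250 μg/mL for 36 h in serum-free DMEM using HTB94 cells (5×10^5/well). TIMP-3 in TCA-concentrated medium was measured by slot blot with anti-TIMP-3/IRDye 800CW detection, normalised to 100 μg/mL suramin on each blot. EC50 was fitted with a one-site specific binding model. n = 3, mean ± SD.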

Series [7] has as its system SW1353. In words: Effect on ADAMTS5 mRNA level in human HTB-94 cells at 50 to 200 ug/ml incubated for 36 hrs by RT-qPCR analysis. Type of series: functional, cell-based. The conditions noted are these: dose 50-200 µg/ml. In outline:
as §2

The test system of series [8] is SW1353. In words: Effect on LRP1 mRNA level in human HTB-94 cells at 50 to 200 ug/ml incubated for 36 hrs by RT-qPCR analysis. The series is classed as functional, cell-based. The conditions noted are these: dose 50-200 µg/ml. The procedure, abridged:
as §2

Series [9] has as its system SW1353. The experiment in a line: Effect on TIMP3 mRNA level in human HTB-94 cells at 50 to 200 ug/ml incubated for 36 hrs by RT-qPCR analysis. Type of series: functional, cell-based. The conditions noted are these: dose 50-200 µg/ml. In outline: as §2
Series [10] can be described thus: Cytotoxicity against porcine Chondrocyte assessed cell number at 100 ug/ml incubated for 3 days in presence of IL-1beta by MTS assay. The conditions noted are these: pig, 72 h, dose 100 µg/ml, time 3 day. Type of series: toxicity, cell-based, Sus scrofa. In outline:
as §1

Another series is filed under the species Sus scrofa. The experiment in a line: Inhibition of cartilage degradation in porcine cartilage explants assessed as inhibition of IL-1beta-induced aggrecan release at 100 ug/ml measured after 3 days by DMMB assay. The conditions noted are these: Cartilage tissue, dose 100.0 µg/ml, time 3.0 day. The series is classed as functional, tissue-based. The procedure, abridged:
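Porcine metacarpophalangeal cartilage explants (3–9-month-old pigs), rested 48 h after dissection, were washed and treated 72 h with IL-1β (10 ng/mL) plus 100 μg/mL analogue. Medium was DMEM with 0.1% FCS, amphotericin B and 10 mM HEPES. Aggrecan released into the medium was measured by DMMB assay. n = 3 biological × 2 technical replicates, mean ± SD.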

Series [11] concerns SW1353. The experiment in a line: Cytotoxicity against human HTB-94 cells assessed as cell viability at 100 ug/ml measured after 36 h by MTS assay.
Series [12] deals with T1, Metalloproteinase inhibitor 3 (Homo sapiens, UniProt P35625).
T1 sequence (P35625 whole entry): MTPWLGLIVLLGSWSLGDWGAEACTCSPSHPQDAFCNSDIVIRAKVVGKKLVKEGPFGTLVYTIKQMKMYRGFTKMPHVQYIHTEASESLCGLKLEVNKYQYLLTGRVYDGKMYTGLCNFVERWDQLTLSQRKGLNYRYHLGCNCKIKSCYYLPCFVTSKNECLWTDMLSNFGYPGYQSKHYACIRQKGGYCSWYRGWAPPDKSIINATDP
The experiment in a line: Binding affinity to FLAG-tagged human TIMP3 expressed in HEK293 cells assessed as dissociation constant. Type of series: cell-based.

Active and inactive are the calls of the source. The calls are words filed in the database; no cut-off is given here. Some results are limits rather than exact numbers.

As to `O=C(Nc1cc(S(=O)(=O)O)cc2cc(S(=O)(=O)O)cc(S(=O)(=O)O)c12)c1ccc([N+](=O)[O-])cc1`, the outcome in the series with SW1353 [1] was inactive.
On to `O=C(Nc1ccc(C(=O)Nc2ccc(C(=O)Nc3cc(S(=O)(=O)O)cc4cc(S(=O)(=O)O)cc(S(=O)(=O)O)c34)cc2)cc1)Nc1ccc(C(=O)Nc2ccc(C(=O)Nc3cc(S(=O)(=O)O)cc4cc(S(=O)(=O)O)cc(S(=O)(=O)O)c34)cc2)cc1`, for which the Activity result is given as “Non-Toxic” in [2], 30% in series [4] and “Non-Toxic” in series [10]. In addition, the result in the series on SW1353 [3], in the series with SW1353 [5], with SW1353 [7], in the series with SW1353 [8] and in the series on SW1353 [9] was inactive. The EC50 in series [6] came to 19000 nM. For the same molecule, the outcome with SW1353 [1] was Active.
As for `O=C(Nc1ccc(C(=O)Nc2cccc(C(=O)Nc3cc(S(=O)(=O)O)cc4cc(S(=O)(=O)O)cc(S(=O)(=O)O)c34)c2)cc1)Nc1ccc(C(=O)Nc2cccc(C(=O)Nc3cc(S(=O)(=O)O)cc4cc(S(=O)(=O)O)cc(S(=O)(=O)O)c34)c2)cc1`, the inhibition result in the series filed under Sus scrofa is “Active”. Besides, the Activity in series [4] is reported as -50%; in the series with SW1353 [11], “Non-Toxic”. Also, the EC50 in series [6] was determined as 17000 nM.
For the molecule `O=C(Nc1ccc(C(=O)Nc2ccc(C(=O)Nc3ccc(S(=O)(=O)O)c4cc(S(=O)(=O)O)cc(S(=O)(=O)O)c34)cc2)cc1)Nc1ccc(C(=O)Nc2ccc(C(=O)Nc3ccc(S(=O)(=O)O)c4cc(S(=O)(=O)O)cc(S(=O)(=O)O)c34)cc2)cc1`, the EC50 in series [6] amounted to 17000 nM.
As to `O=C(Nc1cc(C(=O)Nc2ccc(S(=O)(=O)O)cc2)cc(C(=O)Nc2ccc(S(=O)(=O)O)cc2)c1)Nc1cc(C(=O)Nc2ccc(S(=O)(=O)O)cc2)cc(C(=O)Nc2ccc(S(=O)(=O)O)cc2)c1`, in [12], the Kd was found to be 6.88 nM.
In the case of `Nc1ccc(C(=O)Nc2cc(S(=O)(=O)O)cc3cc(S(=O)(=O)O)cc(S(=O)(=O)O)c23)cc1`, the result in the series on SW1353 [1] was inactive.
Turning to `Nc1ccc(C(=O)Nc2ccc(C(=O)Nc3cc(S(=O)(=O)O)cc4cc(S(=O)(=O)O)cc(S(=O)(=O)O)c34)cc2)cc1`, in the series on SW1353 [1], the outcome was inactive.
Take `O=C(Nc1ccc(C(=O)Nc2cc(S(=O)(=O)O)cc3cc(S(=O)(=O)O)cc(S(=O)(=O)O)c23)cc1)c1ccc([N+](=O)[O-])cc1`: in the series on SW1353 [1], the outcome was inactive.
As for `O=C(Nc1cccc(C(=O)Nc2cc(S(=O)(=O)O)cc3ccc(S(=O)(=O)O)cc23)c1)Nc1cccc(C(=O)Nc2cc(S(=O)(=O)O)cc3ccc(S(=O)(=O)O)cc23)c1`, in [12], the Kd is above 100 nM.
Take `O=C(Nc1cccc(C(=O)Nc2ccc(S(=O)(=O)O)c3cc(S(=O)(=O)O)cc(S(=O)(=O)O)c23)c1)Nc1cccc(C(=O)Nc2ccc(S(=O)(=O)O)c3cc(S(=O)(=O)O)cc(S(=O)(=O)O)c23)c1`: in series [12], the Kd was 26.5 nM.
On to `O=C(Nc1cccc(C(=O)Nc2ccc(C(=O)Nc3cc(S(=O)(=O)O)cc4cc(S(=O)(=O)O)cc(S(=O)(=O)O)c34)cc2)c1)Nc1cccc(C(=O)Nc2ccc(C(=O)Nc3cc(S(=O)(=O)O)cc4cc(S(=O)(=O)O)cc(S(=O)(=O)O)c34)cc2)c1`, for which the inhibition entry in the series listed under Sus scrofa is “Active”. In addition, the Activity in series [4] is on record as -50%; with SW1353 [11] it was “Non-Toxic”.
For `Cc1ccc(C(=O)Nc2ccc(P(=O)(O)O)cc2P(=O)(O)O)cc1NC(=O)c1cccc(NC(=O)Nc2cccc(C(=O)Nc3cc(C(=O)Nc4ccc(P(=O)(O)O)cc4P(=O)(O)O)ccc3C)c2)c1`, the Kd in [12] was above 100 nM.
For `Cc1ccc(C(=O)Nc2ccc(S(=O)(=O)O)c3cc(S(=O)(=O)O)cc(S(=O)(=O)O)c23)cc1NC(=O)c1cccc(NC(=O)Nc2cccc(C(=O)Nc3cc(C(=O)Nc4ccc(S(=O)(=O)O)c5cc(S(=O)(=O)O)cc(S(=O)(=O)O)c45)ccc3C)c2)c1` [SURAMIN], the Activity result in series [2] and in [10] was “Non-Toxic” each time. The outcome in the series with SW1353 [3], in the series with SW1353 [5], in the series with SW1353 [7] and in the series on SW1353 [8] was inactive. The EC50 in series [6] was 15000 nM. Besides, in the series on SW1353 [1], the result was Active.
Take `O=C(Nc1cc(C(=O)Nc2ccc(S(=O)(=O)O)cc2S(=O)(=O)O)cc(C(=O)Nc2ccc(S(=O)(=O)O)cc2S(=O)(=O)O)c1)Nc1cc(C(=O)Nc2ccc(S(=O)(=O)O)cc2S(=O)(=O)O)cc(C(=O)Nc2ccc(S(=O)(=O)O)cc2S(=O)(=O)O)c1`: the Kd in series [12] was determined as 4.66 nM.
`O=C(Nc1cccc(C(=O)Nc2cc(C(=O)Nc3ccc(S(=O)(=O)O)c4cc(S(=O)(=O)O)cc(S(=O)(=O)O)c34)ccc2F)c1)Nc1cccc(C(=O)Nc2cc(C(=O)Nc3ccc(S(=O)(=O)O)c4cc(S(=O)(=O)O)cc(S(=O)(=O)O)c34)ccc2F)c1`: the Kd in [12] turned out to be 1.55 nM.
